High-throughput results as filed in PubChem BioAssay.
HDAC3 inhib = inhibitors of human histone deacetylase 3. hit rate 0.15% among 320,000. recombinant HDAC3, fluorogenic peptide/trypsin coupled, fluorescence. O15379. inhibition, % at 8.3 µM. AID 2718; in the data active means inhibition above about 26%, passing the limit was not always enough; inconclusive means no clear call, values can overlap the other calls
UCH37 inh = inhibitors of human deubiquitinating enzyme UCH37; inhibition, % (concentration not given with the values); purified proteasome/UCH37, Ub-AMC cleavage fluorescence; Q9Y5K5; hit rate 0.33% among 330,000;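 active means mean inhibition over replicate wells above about 20%, limit read from the data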;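 further: 0% = compound-free wells with enzyme and 100% = wells lacking proteasome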
Target sequence (Q9Y5K5 whole entry, looked up): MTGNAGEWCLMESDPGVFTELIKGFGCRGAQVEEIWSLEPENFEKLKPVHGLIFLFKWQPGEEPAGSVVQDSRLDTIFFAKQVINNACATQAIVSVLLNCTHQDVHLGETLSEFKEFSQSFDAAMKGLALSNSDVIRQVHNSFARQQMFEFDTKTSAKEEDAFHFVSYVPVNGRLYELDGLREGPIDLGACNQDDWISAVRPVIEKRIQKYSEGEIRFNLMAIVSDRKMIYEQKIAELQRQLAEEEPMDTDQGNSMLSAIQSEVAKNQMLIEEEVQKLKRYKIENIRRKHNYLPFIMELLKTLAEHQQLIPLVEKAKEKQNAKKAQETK
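assay system = human UCH37 enzyme supplied as purified proteasome complex | amount = proteasome at 0.15 nM in the dispensed enzyme solution | schedule = 30 min compound-proteasome preincubation then 25 min substrate reaction, room temperature | measured by = fluorescence, ex 355 nm, em 460 nm | benchmarks = no-proteasome wells (full inhibition) and compound-free wells (no inhibition)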
FAS-TE inh = blocks the thioesterase domain of human fatty acid synthase; recombinant FAS-TE, OMFH fluorogenic substrate, fluorescence endpoint; hit rate 0.67% among 360,000; inhibition, % at 15 µM; AID 602261;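 active means compounds whose normalised, plate-corrected inhibition of enzyme fluorescence in the single-dose primary screen is 50% or more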;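 further: 0% = DMSO with enzyme and 100% = substrate without enzyme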
ALR H2O2 inh = human ALR oxidase inhibition via reduced H2O2; inhibition, % (test concentration not listed); hit rate 3.8% among 290,000; P55789; purified ALR, DTT oxidation, H2O2 HRP-luminol luminescence;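 active means mean replicate inhibition above about 79%, with every replicate also reaching it, limit read from the data; inconclusive means only one of the two criteria met; inactive means mean below limit and not every replicate reaching it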
Target sequence (P55789 whole entry, looked up): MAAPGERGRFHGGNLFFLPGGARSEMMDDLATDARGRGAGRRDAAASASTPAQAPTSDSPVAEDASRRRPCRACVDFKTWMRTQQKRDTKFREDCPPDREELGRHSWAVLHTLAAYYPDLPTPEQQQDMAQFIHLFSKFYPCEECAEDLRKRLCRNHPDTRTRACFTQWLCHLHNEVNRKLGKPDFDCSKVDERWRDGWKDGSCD
M18AAP inhibitor = PfM18AAP enzyme inhibition | hit rate 1.2% among 290,000 | recombinant PfM18AAP, H-Glu-NHMec fluorogenic cleavage | inhibition, % at 7.35 µM;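 active means inhibition above the campaign mean inhibition over all tested compounds plus 3 SD, cut at about 28% in these data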;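 further: 0% = plate median of test compound wells and 100% = 2 mM ZnCl2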
Rtt109 HAT inh = C. albicans Rtt109 histone acetyltransferase inhibition; AID 540336; inhibition, % at 34.9 µM; purified Rtt109/Vps75, ThioGlo CoA-SH fluorescence, 4 h; hit rate 0.16% among 330,000; Q5AAJ8;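 active means inhibition of at least 50% in every replicate; inconclusive means best replicate reaches 50% inhibition but some replicates fall short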
An asterisk follows results filed as active; ? = inconclusive; / = not tested or not shown. Hits are enriched below; roughly 4.6% of the tested compounds scored in any of these assays.

SMILES	HDAC3 inhib	UCH37 inh	FAS-TE inh	ALR H2O2 inh	M18AAP inhibitor	Rtt109 HAT inh
C(=N\Nc1nc2ccccc2s1)/c1cccs1	11	/	19	89*	14	-11
CC(=O)C1=C(O)C(=O)N(c2ccc(O)cc2)C1c1ccc(Cl)cc1 (centres undefined)	3	6	-5	81*	5	1
O=C1CCCC(=NNC(=O)c2ccc(COc3cccc4cccnc34)cc2)C1	/	-1	/	/	/	/
COc1ccc(-n2cnc3cc(N)ccc32)cc1	2	1	-6	99*	18	1
O=C(O)c1cc2ccccc2cc1Nc1ccccc1	3	3	-6	99*	12	18
CC1CCCC(C)N1N=Cc1ccccc1F (centres undefined)	/	-1	/	/	/	/
Cc1ccc(NC(=O)CSc2nnc(-c3ccco3)c(-c3ccco3)n2)cc1	8	7	1	99*	-2	16
O=C(CSc1ccccc1)Nc1cccc(NC(=O)c2ccco2)c1	5	2	1	-8	5	/
O=C(COc1cccc2ccccc12)NN=Cc1ccncc1	/	3	/	/	/	/
COc1cc(NC(=O)c2cc(OC)c(OC)c(OC)c2)ccc1NC(=O)c1cccs1	4	4	8	2	-7	-2
CCOc1ccccc1N1C(=O)CC(Sc2n[nH]c(-c3ccccc3)n2)C1=O (centres undefined)	9	0	-8	99*	-55	9
COc1cccc(/C=N/NC(=O)CNC(=O)c2ccc3c(c2)OCCO3)c1O	3	/	-2	94*	8	-3
Cc1ccccc1OCC(=O)NN=Cc1ccncc1	/	5	/	/	/	/
O=c1cc(-c2ccc(O)c(O)c2)oc2cc(O[C@@H]3O[C@H](CO)[C@@H](O)[C@H](O)[C@H]3O)cc(O)c12	8	6	-6	99*	/	19
COc1ccccc1-c1nc(C(=O)NCC2CCCO2)cc2c1[nH]c1ccccc12 (centres undefined)	-8	-30	16	98*	-6	-1
CCOC(=O)NC(=O)/C(C#N)=N\Nc1cccc(Cl)c1	1	/	8	12	0	14
CCOc1ccc(CNC(=S)N/N=C\c2ccc([N+](=O)[O-])cc2)cc1	-2	/	20	99*	-4	-4
O=C1NC(=Nc2ccc(Cl)cc2)/C(=C/c2ccco2)S1	6	7	2	87*	8	6
Cc1ccc(NC(=O)CSc2ncnc3ccccc23)cc1S(=O)(=O)N1CCOCC1	4	6	0	99*	4	7
Cc1nnc(NC(=O)CSc2nc3c(c(=O)n2C)SC(C)C3)s1 (centres undefined)	-6	10	-2	-11	0	-23
CN(C)c1ccc(NC(=O)CSc2nc3c(c(=O)[nH]2)CCCC3)cc1	-6	0	-6	96*	16	-2
Oc1ccc(/C=N/Nc2cc(N3CCOCC3)nc(N3CCOCC3)n2)cc1	15	/	-2	100*	9	33
CCN(CC)c1ccc(NC(=O)CN2C(=O)CSc3ncccc32)c(C)c1	8	4	-4	97*	2	-5
Cc1ccc(C=Nn2c(-c3cccs3)n[nH]c2=S)cc1	/	6	/	/	/	/
NNC(=O)c1sc(-c2ccc(Cl)cc2)cc1N	-2	-7	0	98*	8	-3
SMILES	HDAC3 inhib	UCH37 inh	FAS-TE inh	ALR H2O2 inh	M18AAP inhibitor	Rtt109 HAT inh
CC(C)CNC(=S)NNC(=O)CC(C)O (centres undefined)	0	3	-5	9	35*	-2
CCOC(=O)NN=Cc1c(C)c(C(=O)c2ccc(F)cc2)n2ccccc12	/	1	/	/	/	/
C(=NNc1nc(N2CCCCCC2)nc(N2CCCCCC2)n1)c1ccccc1	/	4	/	/	/	/
Cc1cc(NCCCn2ccnc2)n2nc(-c3ccc(F)cc3)cc2n1	0	-8	-11	43	-2	0
CCn1c(SCC(=O)Nc2ccc3[nH]c(=O)[nH]c3c2)nc2ccccc21	-3	2	-10	99*	/	-1
COc1ccc(OC)c(S(=O)(=O)N2CCN(c3ccccc3)CC2)c1	0	1	8	38	1	7
Cc1cccc(-n2c(-c3ccncc3)n[nH]c2=S)c1	8	3	-7	91*	8	-1
COc1ccc(OC)c(C2CC(=O)N3CN(c4cccc(Cl)c4C)CSC3=C2C#N)c1 (centres undefined)	37*	0	12	-55	38*	-5
Cc1ccc(C(=O)NN=Cc2ccc([N+](=O)[O-])s2)cn1	/	12	/	/	/	/
Cc1ccc(S(=O)(=O)N=C(Sc2ccccc2C(=O)O)c2ccccc2)cc1	/	1	/	/	/	/
Nc1cccc(-c2cc3ccccc3oc2=O)c1	14	6	-1	99*	9	-7
CCCOc1ccc(C=c2sc3ncnn3c2=O)cc1	/	-1	/	/	/	/
O=C(CC(Sc1ccc(Br)cc1)C(=O)O)c1ccc(F)cc1 (centres undefined)	-1	5	-9	/	-81	5
O=C1OCCN1C(=O)[C@H]1[C@H](c2ccc(Cl)cc2)C(c2ccccc2)=NN1c1ccccc1	/	/	50	/	/	14
COc1cc(OC)c(NS(=O)(=O)c2c(C(=O)N3CCCCC3)c(C)n(C)c2C)cc1Cl	-1	0	43	-12	-16	-11
O=C1[C@H]2[C@@H](c3ccc(F)cc3)N3C(=O)N(c4ccc(Br)cc4)C(=O)[C@@]3(Cc3ccc(Cl)cc3)[C@H]2C(=O)N1C1CCCCC1	6	2	94*	/	2	-11
CC(NC(=O)CSc1nc2ccc(N)cc2s1)c1ccccc1 (centres undefined)	4	1	-4	96*	0	2
CCC(C)c1c(O)nc(SCC(=O)N2CCCCCC2)[nH]c1=O (centres undefined)	1	6	-3	97*	2	-73
C=CCn1c(SCc2nc3sc(C(=O)O)c(C)c3c(=O)[nH]2)nnc1-c1ccc(C(C)(C)C)cc1	-1	2	0	98*	14	7
CCOC(=O)C(=NNc1cccc(Cl)c1)Sc1nnc(-c2ccc(OC)cc2)n1C	/	0	/	/	/	/
Cc1c(Cl)cccc1NC(=O)CSc1sc2c(O)cc(=O)[nH]c2c1C#N	7	9	4	?	4	1
c1ccc(CNc2ncnc3sc4c(c23)CCCC4)nc1	-4	/	1	96*	-2	-13
Nn1c(SCC(=O)Nc2ccc3c(c2)OCO3)nncc1=O	-2	8	-6	98*	-7	7
O=C(O)COc1ccc(Br)cc1C=NNc1ccccn1	/	8	/	/	/	/
CCOc1cc(C=NNC(=O)c2ccc(N(C)S(=O)(=O)c3ccccc3)cc2)ccc1OC	/	-12	/	/	/	/
Cc1cc(N2C(=O)C(O)=C(C(=O)c3ccco3)C2c2cccc(Oc3ccccc3)c2)no1 (centres undefined)	5	/	7	94*	6	26
CCn1c(SCC(=O)Nc2nc(-c3ccc(C)cc3)cs2)nnc1-c1ccccc1	-3	3	14	4	-5	3
CCOc1ccc(C(=O)CCC(=O)NNC(=O)CCN2CCN(c3ccccc3)CC2)cc1	5	3	-6	95*	/	-2
COc1cc(NC(=S)NC2CC(C)(C)NC(C)(C)C2)cc(OC)c1	8	0	2	/	-4	1
